{
  "source": "ChEMBL document CHEMBL1154596",
  "about": "“The effects of C-terminal modifications on the opioid activity of [N-benzylTyr(1)]dynorphin A-(1-11) analogues” (J Med Chem, 2009)",
  "key": {"Rattus norvegicus": {"organism": "Rattus norvegicus", "assay": "Selectivity ratio of Ki for rat kappa opioid receptor to Ki for rat mu opioid receptor"}, "[1]": {"biological_target": "Kappa-type opioid receptor (Rattus norvegicus) (UniProt P34975)", "sequence (P34975 whole entry)": "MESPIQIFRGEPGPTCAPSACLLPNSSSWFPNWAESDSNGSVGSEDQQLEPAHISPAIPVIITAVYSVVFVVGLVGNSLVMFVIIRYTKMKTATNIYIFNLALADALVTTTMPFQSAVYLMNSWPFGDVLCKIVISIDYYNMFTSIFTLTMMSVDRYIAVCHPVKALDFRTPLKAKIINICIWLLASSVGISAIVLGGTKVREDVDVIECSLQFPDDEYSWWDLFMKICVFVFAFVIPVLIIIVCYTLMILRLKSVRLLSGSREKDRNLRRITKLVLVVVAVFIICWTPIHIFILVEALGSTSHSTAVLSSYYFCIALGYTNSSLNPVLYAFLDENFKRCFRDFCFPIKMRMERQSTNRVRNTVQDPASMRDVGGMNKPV", "assay": "Activity at rat kappa opioid receptor expressed in CHO cells assessed as inhibition of adenylyl cyclase activity at 10 uM relative to Dyn A-(1-13)NH2", "type": "functional, cell-based", "outline": "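CHO cells stably expressing cloned rat KOR. Adenylyl cyclase inhibition was measured with each peptide at 10 μM. Efficacy is expressed relative to the maximal inhibition by the reference agonist Dyn A-(1-13)NH2 (100 nM). Values are mean ± SEM of at least three independent experiments.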"}, "[2]": {"assay": "Selectivity ratio of Ki for rat kappa opioid receptor to Ki for mouse delta opioid receptor"}, "Mu-type opioid receptor": {"biological_target": "Mu-type opioid receptor (Rattus norvegicus, UniProt P33535)", "sequence (P33535 whole entry)": "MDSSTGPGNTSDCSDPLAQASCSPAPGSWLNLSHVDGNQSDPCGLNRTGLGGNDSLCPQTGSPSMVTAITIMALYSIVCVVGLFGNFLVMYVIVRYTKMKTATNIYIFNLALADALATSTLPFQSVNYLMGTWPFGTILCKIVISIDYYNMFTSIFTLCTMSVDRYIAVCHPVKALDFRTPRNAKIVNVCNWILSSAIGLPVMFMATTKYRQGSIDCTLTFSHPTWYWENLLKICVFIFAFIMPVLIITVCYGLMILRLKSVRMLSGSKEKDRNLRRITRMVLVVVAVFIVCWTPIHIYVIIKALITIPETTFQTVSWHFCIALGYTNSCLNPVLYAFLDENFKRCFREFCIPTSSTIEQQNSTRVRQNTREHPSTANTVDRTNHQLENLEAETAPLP", "assay": "Displacement of [3H]DAMGO from rat mu opioid receptor expressed in CHO cells", "type": "cell-based", "outline": "(§1)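 Radioligand competition binding on membranes of CHO cells stably expressing cloned rat KOR, rat MOR or mouse DOR. Ki values are mean ± SEM of at least three independent experiments.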"}, "[3]": {"biological_target": "Kappa-type opioid receptor (Rattus norvegicus, UniProt P34975)", "sequence (P34975 whole entry)": "as the sequence (P34975 whole entry) above", "assay": "Displacement of [3H]diprenorphine from rat kappa opioid receptor expressed in CHO cells", "type": "cell-based", "outline": "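Radioligand competition binding on membranes of CHO cells stably expressing cloned rat KOR, rat MOR or mouse DOR. […] Ki values are mean ± SEM of at least three independent experiments.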"}, "[4]": {"biological_target": "Delta-type opioid receptor (Mus musculus, UniProt P32300)", "sequence (P32300 whole entry)": "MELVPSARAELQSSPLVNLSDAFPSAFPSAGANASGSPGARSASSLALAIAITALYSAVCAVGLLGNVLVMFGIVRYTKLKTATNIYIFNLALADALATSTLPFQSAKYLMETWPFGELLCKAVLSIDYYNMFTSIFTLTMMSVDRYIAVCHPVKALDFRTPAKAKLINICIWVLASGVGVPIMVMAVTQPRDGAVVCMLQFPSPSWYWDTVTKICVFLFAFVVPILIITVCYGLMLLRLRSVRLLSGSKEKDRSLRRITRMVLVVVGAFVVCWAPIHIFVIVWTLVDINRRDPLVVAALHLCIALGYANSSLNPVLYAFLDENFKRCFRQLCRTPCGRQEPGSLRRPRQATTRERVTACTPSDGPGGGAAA", "assay": "Displacement of [3H]DPDPE from mouse delta opioid receptor expressed in CHO cells", "type": "cell-based", "outline": "as §1"}},
  "data": [
    {"smiles": "CC(C)C[C@H](NC(=O)[C@H](Cc1ccccc1)NC(=O)CNC(=O)CNC(=O)[C@H](Cc1ccc(O)cc1)NCc1ccccc1)C(=O)N[C@@H](CCCNC(=N)N)C(=O)N[C@@H](CCCNC(=N)N)C(=O)N[C@H](C)C(=O)N[C@@H](CCCNC(=N)N)C(=O)N1CCC[C@@H]1C(=O)N[C@@H](CCCCN)C(N)=O", "values": [
      {"measurement": "Ratio Ki", "setting": "Rattus norvegicus", "result": 15},
      {"measurement": "inhibition", "setting": "[1]", "result": 70, "unit": "%"},
      {"measurement": "Ratio Ki", "setting": "[2]", "result": 109}
    ]},
    {"smiles": "CC[C@H](C)[C@H](NC(=O)[C@H](CCCNC(=N)N)N(C)C(=O)[C@H](CCCNC(=N)N)NC(=O)[C@H](CC(C)C)NC(=O)[C@H](Cc1ccccc1)NC(=O)CNC(=O)CNC(=O)[C@H](Cc1ccc(O)cc1)NCc1ccccc1)C(=O)N[C@@H](CCCNC(=N)N)C(=O)N1CCC[C@H]1C(=O)N[C@@H](CCCCN)C(N)=O", "values": [
      {"measurement": "inhibition", "setting": "[1]", "result": 70, "unit": "%"}
    ]},
    {"smiles": "CC(C)C[C@H](NC(=O)[C@H](Cc1ccccc1)NC(=O)CNC(=O)CNC(=O)[C@H](Cc1ccc(O)cc1)NCc1ccccc1)C(=O)N[C@@H](CCCNC(=N)N)C(=O)N(C)[C@@H](CCCNC(=N)N)C(=O)N[C@H](C)C(=O)N[C@@H](CCCNC(=N)N)C(=O)N1CCC[C@H]1C(=O)N[C@@H](CCCCN)C(N)=O", "values": [
      {"measurement": "Ratio Ki", "setting": "Rattus norvegicus", "result": 14},
      {"measurement": "inhibition", "setting": "[1]", "result": 70, "unit": "%"},
      {"measurement": "Ratio Ki", "setting": "[2]", "result": 147}
    ]},
    {"smiles": "CC(C)C[C@H](NC(=O)[C@H](Cc1ccccc1)NC(=O)CNC(=O)CNC(=O)[C@H](Cc1ccc(O)cc1)NCc1ccccc1)C(=O)N[C@@H](CCCNC(=N)N)C(=O)N(C)[C@@H](CCCNC(=N)N)C(=O)N[C@H](C)C(=O)N[C@@H](CCCNC(=N)N)C(=O)N1CCC[C@@H]1C(=O)N[C@@H](CCCCN)C(N)=O", "values": [
      {"measurement": "Ratio Ki", "setting": "Rattus norvegicus", "result": 16},
      {"measurement": "inhibition", "setting": "[1]", "result": 70, "unit": "%"},
      {"measurement": "Ratio Ki", "setting": "[2]", "result": 151}
    ]},
    {"smiles": "CC[C@H](C)[C@H](NC(=O)[C@H](CCCNC(=N)N)N(C)C(=O)[C@H](CCCNC(=N)N)NC(=O)[C@H](CC(C)C)NC(=O)[C@H](Cc1ccccc1)NC(=O)CNC(=O)CNC(=O)[C@H](Cc1ccc(O)cc1)NCc1ccccc1)C(=O)N[C@@H](CCCNC(=N)N)C(=O)N1CCC[C@@H]1C(=O)N[C@@H](CCCCN)C(N)=O", "values": [
      {"measurement": "inhibition", "setting": "[1]", "result": 70, "unit": "%"}
    ]},
    {"smiles": "CC(=O)NC[C@H](NC(=O)[C@H](CCCNC(=N)N)NC(=O)[C@H](CCCNC(=N)N)NC(=O)[C@@H](CC(N)=O)NC(=O)[C@H](Cc1ccccc1)NC(=O)CNC(=O)CNC(=O)[C@H](Cc1ccc(O)cc1)NCc1ccccc1)C(=O)N[C@@H](CCCNC(=N)N)C(=O)N1CCC[C@H]1C(=O)N[C@@H](CCCCN)C(N)=O", "values": [
      {"measurement": "Ratio Ki", "setting": "Rattus norvegicus", "result": 25},
      {"measurement": "Ki", "setting": "Mu-type opioid receptor", "result": 1660, "unit": "nM"},
      {"measurement": "Ki", "setting": "[3]", "result": 66.9, "unit": "nM"},
      {"measurement": "Ratio Ki", "setting": "[2]", "result": 149},
      {"measurement": "Ki", "setting": "[4]", "result": "> 10000", "unit": "nM"}
    ]},
    {"smiles": "CC(C)C[C@H](NC(=O)[C@H](Cc1ccccc1)NC(=O)CNC(=O)CNC(=O)[C@H](Cc1ccc(O)cc1)NCc1ccccc1)C(=O)N[C@@H](CCCNC(=N)N)C(=O)N[C@@H](CCCNC(=N)N)C(=O)N[C@H](C)C(=O)N[C@@H](CCCNC(=N)N)C(=O)N1CCC[C@H]1C(=O)N[C@@H](CCCCN)C(N)=O", "values": [
      {"measurement": "Ratio Ki", "setting": "Rattus norvegicus", "result": 11},
      {"measurement": "inhibition", "setting": "[1]", "result": 70, "unit": "%"},
      {"measurement": "Ratio Ki", "setting": "[2]", "result": 80}
    ]}
  ]
}
